Measurements reported in ChEMBL document CHEMBL1156973, “(-)-Carbodine: enantiomeric synthesis and in vitro antiviral activity against various strains of influenza virus including H5N1 (avian influenza) and novel 2009 H1N1 (swine flu)” (Bioorg Med Chem Lett, 2010).

How the values were obtained:
[1] = Selectivity ratio of IC50 for MDCK cells to EC50 for Influenza A virus Hong Kong/213/2003/H5N1 by neutral red dye uptake assay; assay type: ADME, cell-based; settings: dog; for selectivity ratio: MDCK cells, read-out: Ratio IC50/EC50
Summary of the method: (§1)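 Neutral red uptake in MDCK cells: IC50 (50% inhibition of uninfected cells) divided by EC50 (50% inhibition of virus effect), both from replicate serial-dilution assays.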

[2] = Selectivity ratio of IC50 for MDCK cells to EC50 for Influenza A virus Wisconsin/67/2005/H3N2 by neutral red dye uptake assay; assay type: ADME, cell-based; settings: dog; for selectivity ratio: MDCK cells, read-out: Ratio IC50/EC50; summary of the method: as §1
MDCK = experiment: Cytotoxicity against MDCK cells after 3 days by neutral red dye uptake assay; assay type: cell-based; settings: Canis lupus familiaris, 72 h
Summary of the method: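 Uninfected MDCK cells in replicate wells were exposed to serial compound dilutions and cell viability was read by neutral red uptake. IC50 is the drug concentration giving 50% cell inhibition without virus.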

Influenza A virus [3] = experiment: Antiviral activity against Influenza A virus Vietnam/1203/ 2004H/H5N1 infected MDCK cells assessed as inhibition of virus-induced cytopathic effect after 3 days; assay type: functional, organism-based, A/Viet Nam/1203/2004(H5N1)
[4] = Selectivity ratio of IC50 for MDCK cells to EC50 for inhibition of virus-induced cytopathic effect of Influenza A virus Vietnam/1203/ 2004H/H5N1; assay type: cell-based; settings: dog, MDCK cells; read-out: Ratio IC50/EC50
Summary of the method: (§2)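 IC50 (50% inhibition of uninfected MDCK cells) divided by EC50 (concentration reducing virus-induced CPE by 50%, scored visually), both from replicate serial-dilution assays.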

[5] = Selectivity ratio of IC50 for MDCK cells to EC90 for Influenza B virus Malaysia/2506/2004 by virus yield reduction assay; assay type: ADME, cell-based; settings: dog; for selectivity ratio: MDCK cells
Summary of the method: (§3)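 IC50 (50% inhibition of uninfected MDCK cells) divided by EC90 (concentration reducing the infectious virus titer by 90% in the yield reduction assay).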

[6] = tested on: Influenza A virus (A/Puerto Rico/8/1934(H1N1)); experiment: Antiviral activity against Influenza A virus Solomon Islands/03/2006/H1N1 infected MDCK cells after 3 days by virus yield reduction assay; assay type: functional, Influenza A virus (A/Solomon Islands/3/2006(H1N1)); settings: Influenza A virus, MDCK, 72 h
Summary of the method: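 Yield reduction assay: MDCK cells got serial compound dilutions and ≤300 CCID50 virus, in triplicate. Progeny virus was titrated. EC90 is the concentration reducing the infectious titer by 90%, as the mean of triplicates.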

[7] = Selectivity ratio of IC50 for MDCK cells to EC90 for Influenza A virus Solomon Islands/03/2006/H1N1 by virus yield reduction assay; assay type: ADME, cell-based; settings: dog, MDCK cells; summary of the method: as §3
Influenza A virus [8] = experiment: Antiviral activity against Influenza A virus California/07/2009 /H1N1 infected MDCK cells after 3 days by virus yield reduction assay; assay type: functional, A/California/07/2009(H1N1); settings: Influenza A virus, A/California/07/2009(H1N1), MDCK, 72 h
Influenza B virus = experiment: Antiviral activity against Influenza B virus Malaysia/2506/2004 infected MDCK cells after 42 to 46 hrs by neutral red dye uptake assay; assay type: functional, organism-based, B/Malaysia/2506/2004; settings: Influenza B virus, B/Malaysia/2506/2004, MDCK
Summary of the method: (§4)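 Triplicate MDCK wells got serial compound dilutions, then ≤300 CCID50 of virus, with the same inoculum for all replicates. Antiviral effect was read by neutral red dye uptake. EC50 is the concentration giving 50% inhibition of the virus effect, as the mean of triplicates.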

Influenza A virus [9] = experiment: Antiviral activity against Influenza A virus Wisconsin/67/2005/H3N2 infected MDCK cells assessed as inhibition of virus-induced cytopathic effect after 3 days; assay type: functional, organism-based, Influenza A virus (A/Wisconsin/67/2005(H3N2)); settings: Influenza A virus, MDCK, 72 h
Summary of the method: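 Triplicate MDCK (ATCC CCL-34) wells got serial dilutions of compound. They were then inoculated with ≤300 CCID50, enough for ~100% CPE in control wells within 3 days, using the same inoculum for all replicates. CPE was scored visually. EC50 is the concentration reducing CPE by 50%, as the mean of triplicates.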

[10] = Selectivity ratio of IC50 for MDCK cells to EC50 for Influenza A virus California/07/2009 /H1N1 by neutral red dye uptake assay; assay type: ADME, cell-based; settings: dog, MDCK cells; read-out: Ratio IC50/EC50; summary of the method: as §1
[11] = Selectivity ratio of IC50 for MDCK cells to EC50 for Influenza A virus Duck/MN/1525/81/H5N1 by neutral red dye uptake assay; assay type: ADME, cell-based; settings: dog; for selectivity ratio: MDCK cells, read-out: Ratio IC50/EC50; summary of the method: as §1
[12] = Selectivity ratio of IC50 for MDCK cells to EC90 for Influenza A virus Vietnam/1203/ 2004H/H5N1 by virus yield reduction assay; assay type: ADME, cell-based; settings: dog; for selectivity ratio: MDCK cells; summary of the method: as §3
H5N1 subtype [13] = experiment: Antiviral activity against Influenza A virus Hong Kong/213/2003/H5N1 infected MDCK cells assessed as inhibition of virus-induced cytopathic effect after 3 days; assay type: functional, organism-based, Influenza A virus (A/Hong Kong/213/2003(H5N1)); settings: 72 h
[14] = tested on: Influenza A virus (A/Puerto Rico/8/1934(H1N1)); experiment: Antiviral activity against Influenza A virus Solomon Islands/03/2006/H1N1 infected MDCK cells after 42 to 46 hrs by neutral red dye uptake assay; assay type: functional, organism-based, Influenza A virus (A/Solomon Islands/3/2006(H1N1)); summary of the method: as §4
[15] = Selectivity ratio of IC50 for MDCK cells to EC50 for inhibition of virus-induced cytopathic effect of Influenza A virus Gull/PA/4175/83/H5N1; assay type: cell-based; settings: dog, MDCK cells; read-out: Ratio IC50/EC50; summary of the method: as §2
H5N1 subtype [16] = experiment: Antiviral activity against Influenza A virus Duck/MN/1525/81/H5N1 infected MDCK cells after 3 days by virus yield reduction assay; assay type: functional, Influenza A virus (A/duck/Minnesota/1525/1981(H5N1)); settings: Influenza A virus, MDCK, 72 h
[17] = Influenza A virus, A/Viet Nam/1203/2004(H5N1), MDCK

Row | Compound | IC50 (MDCK) [µM] | EC50 (Influenza A virus [3]; [17]) [µM] | selectivity ratio [4] | EC90 [6] [µM] | selectivity ratio [7] | EC90 (Influenza A virus [8]) [µM] | EC50 (Influenza B virus) [µM] | EC50 (Influenza A virus [9]) [µM] | selectivity ratio [10] | EC50 (H5N1 subtype [13]) [µM] | selectivity ratio [15] | EC90 (H5N1 subtype [16]) [µM] | selectivity ratio [1] | selectivity ratio [2] | selectivity ratio [5] | selectivity ratio [11] | selectivity ratio [12] | EC50 ([14]; Influenza A virus, MDCK) [µM] | further results
1 | Nc1ccn([C@@H]2C[C@H](CO)[C@@H](O)[C@H]2O)c(=O)n1 | > 414 | 0.8 | > 518 | 1.3 | > 318 | 3.8 | 0.8 | 1.6 | > 259 | 0.7 | > 518 | 10.5 |  |  |  |  |  |  | Ratio IC50/EC50 ([1]; mdck): > 518; Ratio IC50/EC50 ([2]; mdck): > 207; Ratio ([5]; mdck): > 276; Ratio IC50/EC50 ([11]; mdck): > 207; Ratio ([12]; mdck): > 73; EC50 ([14]; mdck): 0.6 µM
2 | Nc1ccn([C@H]2C[C@@H](CO)[C@H](O)[C@@H]2O)c(=O)n1 | > 414 | > 41 | < 10 | > 41 | < 10 | > 414 | > 41 | > 41 | 1 | > 41 | < 10 | > 414 | < 10 | < 10 | < 10 | 1 | < 10 | > 41 | 
3 | NC(=O)c1ncn([C@@H]2O[C@H](CO)[C@@H](O)[C@H]2O)n1 [RIBAVIRIN] | > 1310 |  | > 156 | 27 | > 49 | 13 | 19.5 | 16.4 | > 68 | 4.3 | > 55 | 43.6 | > 139 | > 65 | > 59 | > 40 | > 113 | 25.1 | EC50 (Influenza A virus [3]; mdck): 8.4 µM
